# The source made the active and inactive calls. No cut-off for these calls is given here.
# What was measured:
# Karpas-1106P [1] = test: Antiproliferative activity against human KARPAS-1106P cells harboring JAK2 assessed as inhibition of cell viability incubated for 48 hrs by CellTiterGlo assay; assay type: functional, cell-based
# How it was run: (§1)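 Cells seeded at 30–50% confluency in 96-well plates, then treated the next day in triplicate at up to 10 μM for 48 h. Viability read by CellTiter-Glo luminescence. IC50 taken from fitted dose–response curves.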
# LNCaP = test: Antiproliferative activity against human LNCaP cells assessed as inhibition of cell viability incubated for 48 hrs by CellTiterGlo assay; assay type: functional, cell-based; how it was run: as §1
# SET-2 [2] = test: Anti-tumor activity against human SET2 cells xenografted in SCID Beige mouse assessed as tumor growth inhibition at 75 mg/kg, po administered for 18 days and measured twice a week relative to control; assay type: functional; details: SET-2, 432 h, time 18 day, read-out: TGI
# How it was run: (§2)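 SCID beige mice received 5 × 10^6 SET-2 cells subcutaneously in the right flank, in serum-free medium mixed 1:1 with Matrigel. Dosing began when tumors averaged about 280 mm3 (day 31). Oral gavage at 10 ml/kg for 18 consecutive days, 12 mice per group. Caliper volume = (w² × l)/2. Animals were killed 3 h after the final dose.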
# [3] = In vivo inhibition of JAK2 V617F mutant in athymic BALB/c nude mouse xenografted with mouse BaF3 cells administered for 24 hrs; assay type: functional
# HCT-116 = test: Antiproliferative activity against human HCT-116 cells assessed as inhibition of cell viability incubated for 48 hrs by CellTiterGlo assay; assay type: functional, cell-based; details: HCT-116, 48 h; how it was run: as §1
# SET-2 [4] = test: Anti-tumor activity against human SET2 cells xenografted in SCID Beige mouse assessed as tumor growth inhibition at 150 mg/kg, po administered for 18 days and measured twice a week relative to control; assay type: functional; details: SET-2, 432 h, time 18 day, read-out: TGI; how it was run: as §2
# SET-2 [5] = test: Induction of cell cycle arrest in human SET2 cells expressing JAK2 V617F mutant assessed as decrease in accumulation of cells at S-phase incubated for 24 hrs by PI staining based flow cytometry; assay type: functional
# How it was run: (§3)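 Cells were fixed in 70% ice-cold ethanol and stained with propidium iodide, then analysed by flow cytometry for cell-cycle distribution.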
# COLO 205 = test: Antiproliferative activity against human COLO 205 cells assessed as inhibition of cell viability incubated for 48 hrs by CellTiterGlo assay; assay type: functional, cell-based; details: COLO 205, 48 h; how it was run: as §1
# [6] = biological target: Tyrosine-protein kinase JAK2 (Homo sapiens) (UniProt O60674); details: Jurkat, dose 40-1000 nM, time 3.0 hrs
# Chain of Tyrosine-protein kinase JAK2 (Homo sapiens) (O60674 whole entry): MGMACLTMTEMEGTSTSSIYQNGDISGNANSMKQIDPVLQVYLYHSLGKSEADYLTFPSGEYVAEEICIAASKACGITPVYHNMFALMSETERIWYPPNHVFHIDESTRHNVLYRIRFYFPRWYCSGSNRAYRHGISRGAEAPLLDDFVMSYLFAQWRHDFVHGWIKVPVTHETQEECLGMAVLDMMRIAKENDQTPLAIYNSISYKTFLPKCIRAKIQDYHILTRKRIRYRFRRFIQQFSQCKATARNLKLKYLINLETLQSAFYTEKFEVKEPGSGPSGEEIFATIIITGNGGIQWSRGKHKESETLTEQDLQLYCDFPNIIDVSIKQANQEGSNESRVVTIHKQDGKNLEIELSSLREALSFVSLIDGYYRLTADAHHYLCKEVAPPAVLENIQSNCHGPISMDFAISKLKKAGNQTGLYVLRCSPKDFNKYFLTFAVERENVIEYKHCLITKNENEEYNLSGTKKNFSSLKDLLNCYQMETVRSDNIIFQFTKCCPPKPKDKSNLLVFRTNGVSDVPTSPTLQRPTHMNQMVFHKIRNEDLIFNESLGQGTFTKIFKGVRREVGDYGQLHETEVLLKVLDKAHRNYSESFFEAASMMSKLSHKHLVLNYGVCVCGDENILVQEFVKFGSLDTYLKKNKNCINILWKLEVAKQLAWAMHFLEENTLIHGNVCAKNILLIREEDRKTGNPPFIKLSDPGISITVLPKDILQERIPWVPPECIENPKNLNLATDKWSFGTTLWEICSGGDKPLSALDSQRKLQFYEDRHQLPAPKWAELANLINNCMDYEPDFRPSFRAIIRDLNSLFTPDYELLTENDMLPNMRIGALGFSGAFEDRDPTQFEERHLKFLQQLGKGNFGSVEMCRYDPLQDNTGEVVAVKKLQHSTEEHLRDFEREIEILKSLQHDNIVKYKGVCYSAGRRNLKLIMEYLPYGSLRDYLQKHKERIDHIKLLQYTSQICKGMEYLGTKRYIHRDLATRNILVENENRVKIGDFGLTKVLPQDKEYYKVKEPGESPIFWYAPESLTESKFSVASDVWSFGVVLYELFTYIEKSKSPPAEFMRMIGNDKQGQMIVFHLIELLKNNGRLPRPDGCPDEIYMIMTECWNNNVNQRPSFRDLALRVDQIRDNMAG
# Karpas-1106P [7] = test: Induction of apoptosis in human KARPAS-1106P cells assessed as activation of caspase-3/7 incubated for 16 hrs; assay type: functional, cell-based
# How it was run: (§4)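 SET-2 and Karpas 1106P cells were exposed to graded drug concentrations for 16 h. Apoptosis was read as caspase-3/7 activation.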
# [8] = tested on: Tyrosine-protein kinase JAK2 (Homo sapiens), O60674 [V617F]; details: SET2, dose 8-1000 nM, time 3.0 hrs
# Chain of Tyrosine-protein kinase JAK2 (Homo sapiens), O60674 [V617F] (O60674 whole entry V617F): as the sequence (O60674 whole entry) above, with V617F counted along it
# [9] = tested on: Tyrosine-protein kinase JAK2 (Homo sapiens), O60674 [V617F]; details: HEL 92.1.7, dose 8-1000 nM, time 3.0 hrs
# SNU-475 = test: Antiproliferative activity against human SNU-475 cells assessed as inhibition of cell viability incubated for 48 hrs by CellTiterGlo assay; assay type: functional, cell-based; details: SNU-475, 48 h; how it was run: as §1
# [10] = tested on: Tyrosine-protein kinase JAK2 (Homo sapiens), O60674 [V617F]; details: HEL 92.1.7, dose 1000.0 nM, time 4-24 hrs
# SET-2 [11] = test: Induction of apoptosis in human SET2 cells assessed as activation of caspase-3/7 incubated for 16 hrs; assay type: functional, cell-based; how it was run: as §4
# [12] = biological target: Tyrosine-protein kinase JAK2 (Homo sapiens) (UniProt O60674); details: KARPAS-1106P, dose 8-1000 nM, time 3.0 hrs
# SET-2 [13] = test: Induction of cell cycle arrest in human SET2 cells expressing JAK2 V617F mutant assessed as accumulation of cells at G0/1 phase incubated for 24 hrs by PI staining based flow cytometry; assay type: functional; how it was run: as §3
# Mus musculus [14] = test: In vivo inhibition of JAK2 V617F mutant in SCID Beige mouse xenografted with human SET2 cells assessed as increased JAK2 phosphorylation at Y1007/8 by immunoblotting analysis; assay type: functional, organism-based; details: dose 75-150 mg/kg, route po
# How it was run: (§5)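 Subcutaneous SET-2 tumors in SCID beige mice. Single oral doses of 75 or 150 mg/kg were given at about 300 mm3 tumor size; in the chronic arm, dosing ran for 18 days. Tumors were collected 3 h post-dose, lysed, and immunoblotted for pJAK2 (Y1007/8) and pSTAT5.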
# [15] = tested on: KATO III stomach cancer cell line; test: Antiproliferative activity against human KATO III stomach cancer cell line assessed as inhibition of cell viability incubated for 48 hrs by CellTiterGlo assay; assay type: functional, cell-based; how it was run: as §1
# U-266 = test: Antiproliferative activity against human U-266 cells assessed as inhibition of cell viability incubated for 48 hrs by CellTiterGlo assay; assay type: functional, cell-based; details: U-266, 48 h; how it was run: as §1
# [16] = biological target: Tyrosine-protein kinase JAK2 (Homo sapiens) (UniProt O60674); details: Jurkat, dose 8-1000 nM, time 3.0 hrs
# [17] = tested on: Tyrosine-protein kinase JAK2 (Mus musculus), Q62120 [V617F]; test: Inhibition of JAK2 V617F mutant expressed in mouse BaF3 cells assessed as decreased total tyrosine phosphorylation at 1000 nM incubated for 3 hrs by Western blotting analysis; assay type: cell-based
# Chain of Tyrosine-protein kinase JAK2 (Mus musculus), Q62120 [V617F] (Q62120 as listed by the source): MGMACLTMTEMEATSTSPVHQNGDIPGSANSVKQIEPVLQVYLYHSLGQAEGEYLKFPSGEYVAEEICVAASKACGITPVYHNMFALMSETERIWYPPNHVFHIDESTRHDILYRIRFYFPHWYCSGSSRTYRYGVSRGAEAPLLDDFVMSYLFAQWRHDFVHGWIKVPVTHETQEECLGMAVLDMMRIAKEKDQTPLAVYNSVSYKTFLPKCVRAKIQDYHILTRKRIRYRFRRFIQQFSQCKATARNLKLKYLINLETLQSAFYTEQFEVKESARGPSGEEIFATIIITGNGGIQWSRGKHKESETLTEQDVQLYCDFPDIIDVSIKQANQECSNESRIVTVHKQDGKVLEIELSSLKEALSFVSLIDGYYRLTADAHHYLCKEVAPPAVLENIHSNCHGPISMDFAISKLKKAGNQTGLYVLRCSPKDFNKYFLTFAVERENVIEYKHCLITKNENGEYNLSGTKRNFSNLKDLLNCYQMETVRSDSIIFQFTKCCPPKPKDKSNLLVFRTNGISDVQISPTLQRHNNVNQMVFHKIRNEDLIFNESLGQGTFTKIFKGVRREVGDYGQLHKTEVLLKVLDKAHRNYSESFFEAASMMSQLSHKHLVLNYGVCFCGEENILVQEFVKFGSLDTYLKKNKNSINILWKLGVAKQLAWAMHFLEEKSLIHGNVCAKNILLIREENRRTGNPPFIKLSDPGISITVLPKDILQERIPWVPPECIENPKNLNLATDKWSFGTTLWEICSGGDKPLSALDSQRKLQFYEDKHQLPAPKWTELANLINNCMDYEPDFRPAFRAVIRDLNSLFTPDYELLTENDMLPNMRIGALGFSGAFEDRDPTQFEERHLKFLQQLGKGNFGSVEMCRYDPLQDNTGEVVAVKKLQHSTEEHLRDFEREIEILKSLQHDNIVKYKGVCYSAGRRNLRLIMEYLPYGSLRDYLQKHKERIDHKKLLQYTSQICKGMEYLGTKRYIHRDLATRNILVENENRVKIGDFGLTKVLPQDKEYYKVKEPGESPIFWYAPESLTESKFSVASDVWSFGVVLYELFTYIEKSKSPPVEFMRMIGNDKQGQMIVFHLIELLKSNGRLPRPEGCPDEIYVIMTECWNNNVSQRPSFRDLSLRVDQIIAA
# A2780 = test: Antiproliferative activity against human A2780 cells assessed as inhibition of cell viability incubated for 48 hrs by CellTiterGlo assay; assay type: functional, cell-based; details: A2780, 48 h; how it was run: as §1
# Mus musculus [18] = test: In vivo inhibition of JAK2 V617F mutant in SCID Beige mouse xenografted with human SET2 cells assessed as decreased STAT5 phosphorylation at Y694 by immunoblotting analysis; assay type: functional, organism-based; details: dose 75-150 mg/kg, route po; how it was run: as §5
compound,measurement,setting,value
C1=N/C2=N/c3ccc(OCCN4CCCC4)c(c3)COC/C=C/COCc3cccc(c3)C(=C1)N2 [PACRITINIB],IC50,Karpas-1106P [1],0.348 µM
same,IC50,LNCaP,0.917 µM
same,inhibition in vivo at 75 mg/kg,SET-2 [2],40%
same,FIC50,[3],0.019 µM
same,IC50,HCT-116,1.69 µM
same,inhibition in vivo at 150 mg/kg,SET-2 [4],61%
same,Activity,SET-2 [5],Dose-Dependent Effect
same,IC50,COLO 205,2.62 µM
same,inhibition,[6],Active
same,Activity,Karpas-1106P [7],Dose-Dependent Effect
same,EC50,Karpas-1106P [7],1.12 µM
same,inhibition,[8],Dose-Dependent Effect
same,inhibition,[9],Active
same,IC50,SNU-475,2.44 µM
same,inhibition,[10],Tde
same,Activity,SET-2 [11],Dose-Dependent Effect
same,EC50,"SET-2 [11]; SET-2, 16 h",0.571 µM
same,inhibition,[12],Active
same,Activity,SET-2 [13],Dose-Dependent Effect
same,Activity,Mus musculus [14],Dose-Dependent Effect
same,IC50,[15],2.06 µM
same,IC50,U-266,1.35 µM
same,inhibition,[16],Active
same,inhibition,[17],Active
same,IC50,A2780,0.664 µM
same,Activity,Mus musculus [18],Dose-Dependent Effect
